Positions of bridges follow the written chain, without caps; N, C: chain ends. Non-standard residues stand in square brackets, D forms with d. Residues, ends and D or L forms follow the SMILES beside them. d2Nal = N[C@H](Cc1ccc2ccccc2c1)C(=O)O
Legend:
Melanocortin receptor 5 [1] = target: T1, Melanocortin receptor 5 (Homo sapiens, UniProt P33032); test: (§1) Effective concentration of peptide at 50% maximal cAMP generation; format: functional
Outline: (§2)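 Receptor-transfected human MCR HEK293 cells were seeded at 50 000 cells/well 48 h before the assay. The reaction was stopped with ice-cold Tris/EDTA, and lysates were boiled 15 min. cAMP was measured by competitive binding kit.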

Melanocortin receptor 3 [2] = target: T2, Melanocortin receptor 3 (Homo sapiens, UniProt P41968); test: as §1; format: functional; outline: as §2
Melanocortin receptor 5 [3] = target: T1, Melanocortin receptor 5; test: Inhibition of human melanocortin 5 receptor
Melanocortin receptor 3 [4] = target: T2, Melanocortin receptor 3; test: Inhibition of human Melanocortin 3 receptor
Melanocortin receptor 4 [5] = target: T3, Melanocortin receptor 4 (Homo sapiens, UniProt P32245); test: Inhibition of human melanocortin 4 receptor
Melanocortin receptor 4 [6] = target: T3, Melanocortin receptor 4; test: (§3) Effective concentration of peptide at 50% maximal cAMP generation (10e-10 to 10e-4 M); format: functional
Outline: as §2, with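 “assay. Cells were preincubated in EBSS with 0.5 mM IBMX for 1 min at 37 °C, then exposed to peptide (10^-10 to 10^-4 M) for 3 min at 37 °C.” for “assay.”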

Melanocortin receptor 4 [7] = target: T3, Melanocortin receptor 4; test: as §1; format: functional
Melanocortin receptor 5 [8] = target: T1, Melanocortin receptor 5; test: as §3; format: functional
Outline: as §2, with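 “assay. Cells were preincubated in EBSS with 0.5 mM IBMX for 1 min at 37 °C, then exposed to peptide (10^-10 to 10^-4 M) for 3 min at 37 °C.” for “assay.”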

Melanocortin receptor 3 [9] = target: T2, Melanocortin receptor 3; test: Inhibitory activity against human Melanocortin 3 receptor was determined
Outline: (§4)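 Whole-cell competition binding in HEK293 cells stably transfected with human MCRs (CMVneo vector), 50 000 cells/well seeded 48 h before. Binding buffer: MEM, 25 mM HEPES pH 7.4, 0.2% BSA, 1,10-phenanthroline, leupeptin, bacitracin. Cells were incubated with unlabeled peptide (10^-10 to 10^-4 M) and 0.1386 nM [125I-Tyr2]-[Nle4,D-Phe7]α-MSH for 40 min at 37 °C, then washed, lysed (NaOH/Triton X-100) and gamma-counted.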

Melanocortin receptor 5 [10] = target: T1, Melanocortin receptor 5; test: Inhibitory activity against human melanocortin receptor human Melanocortin 5 receptor was determined; outline: as §4
Melanocortin receptor 4 [11] = target: T3, Melanocortin receptor 4; test: Inhibitory activity against human melanocortin receptor human Melanocortin 4 receptor was determined; outline: as §4

T2 sequence (P41968 whole entry): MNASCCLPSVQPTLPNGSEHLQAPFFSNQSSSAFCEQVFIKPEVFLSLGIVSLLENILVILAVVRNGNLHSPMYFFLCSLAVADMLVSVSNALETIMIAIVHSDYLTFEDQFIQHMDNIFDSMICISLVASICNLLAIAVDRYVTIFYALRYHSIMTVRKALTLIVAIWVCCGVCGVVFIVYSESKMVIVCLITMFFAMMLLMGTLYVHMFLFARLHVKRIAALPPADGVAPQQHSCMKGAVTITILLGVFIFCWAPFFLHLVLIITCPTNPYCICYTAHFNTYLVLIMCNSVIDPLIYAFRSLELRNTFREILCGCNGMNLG
T3 sequence (P32245 whole entry): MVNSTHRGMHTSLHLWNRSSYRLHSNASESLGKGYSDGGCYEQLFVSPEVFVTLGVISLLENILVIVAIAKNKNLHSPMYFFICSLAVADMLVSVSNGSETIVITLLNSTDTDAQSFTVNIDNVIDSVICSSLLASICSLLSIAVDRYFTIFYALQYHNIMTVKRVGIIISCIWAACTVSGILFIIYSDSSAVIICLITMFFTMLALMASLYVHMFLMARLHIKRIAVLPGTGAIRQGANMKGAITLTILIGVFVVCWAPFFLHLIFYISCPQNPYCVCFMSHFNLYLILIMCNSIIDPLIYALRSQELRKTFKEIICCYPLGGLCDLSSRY
T1 sequence (P33032 whole entry): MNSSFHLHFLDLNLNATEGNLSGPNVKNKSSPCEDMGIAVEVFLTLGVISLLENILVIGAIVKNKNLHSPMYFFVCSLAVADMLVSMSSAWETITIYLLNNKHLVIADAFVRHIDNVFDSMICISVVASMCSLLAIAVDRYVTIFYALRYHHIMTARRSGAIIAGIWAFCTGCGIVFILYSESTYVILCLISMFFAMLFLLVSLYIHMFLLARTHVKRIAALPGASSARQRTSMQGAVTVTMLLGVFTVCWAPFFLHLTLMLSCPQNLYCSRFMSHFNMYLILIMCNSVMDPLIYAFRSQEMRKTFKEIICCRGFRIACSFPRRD

SMILES | EC50 (Melanocortin receptor 5 [1]) [nM] | EC50 (Melanocortin receptor 3 [2]) [nM] | IC50 (Melanocortin receptor 5 [3]) [nM] | IC50 (Melanocortin receptor 3 [4]) [nM] | IC50 (Melanocortin receptor 4 [5]) [nM] | EC50 (Melanocortin receptor 4 [6]) [nM] | EC50 (Melanocortin receptor 4 [7]) [nM] | EC50 (Melanocortin receptor 5 [8]) [nM] | Ki (Melanocortin receptor 3 [9]) [nM] | Ki (Melanocortin receptor 5 [10]) [nM] | Ki (Melanocortin receptor 4 [11]) [nM]
CC(=O)N[C@@H]1CSSC[C@@H](C(=O)N2CCC[C@H]2C(=O)N2CCC[C@H]2C(=O)N[C@@H](CCCCN)C(=O)N[C@@H](CC(=O)O)C(N)=O)NC(=O)[C@H](Cc2c[nH]c3ccccc23)NC(=O)[C@H](CCCN=C(N)N)NC(=O)[C@@H](Cc2ccc3ccccc3c2)NC(=O)[C@H](Cc2c[nH]cn2)NC(=O)[C@H](CCC(=O)O)NC1=O |  | > 10000 | 26000 | 200 | 3700 |  | > 10000 | 880 |  |  | 
CC(=O)N[C@H]1CSSC[C@H](C(=O)N2CCC[C@H]2C(=O)N2CCC[C@H]2C(=O)N[C@@H](CCCCN)C(=O)N[C@@H](CC(=O)O)C(N)=O)NC(=O)[C@H](Cc2c[nH]c3ccccc23)NC(=O)[C@H](CCCN=C(N)N)NC(=O)[C@@H](Cc2ccc3ccccc3c2)NC(=O)[C@H](Cc2c[nH]cn2)NC(=O)[C@H](CCC(=O)O)NC1=O | > 10000 | > 10000 | 15000 | 2900 | 40000 |  | > 10000 |  |  |  | 
CC(=O)N[C@H]1CSSC[C@@H](C(=O)N2CCC[C@H]2C(=O)N2CCC[C@H]2C(=O)N[C@@H](CCCCN)C(=O)N[C@@H](CC(=O)O)C(N)=O)NC(=O)[C@H](Cc2c[nH]c3ccccc23)NC(=O)[C@H](CCCN=C(N)N)NC(=O)[C@@H](Cc2ccc3ccccc3c2)NC(=O)[C@H](Cc2c[nH]cn2)NC(=O)[C@H](CCC(=O)O)NC1=O | 190 | > 10000 | 180 | 130 | 3.4 |  | 6.1 |  |  |  | 
CC(=O)N[C@H]1CC(=O)NCCCC[C@@H](C(=O)N2CCC[C@H]2C(=O)N2CCC[C@H]2C(=O)N[C@@H](CCCCN)C(=O)N[C@@H](CC(=O)O)C(N)=O)NC(=O)[C@H](Cc2c[nH]c3ccccc23)NC(=O)[C@H](CCCNC(=N)N)NC(=O)[C@@H](Cc2ccccc2)NC(=O)[C@H](Cc2c[nH]cn2)NC(=O)[C@H](CCC(=O)O)NC1=O | > 10000 | > 10000 | > 10000 | > 1000 | > 10000 |  | > 10000 |  |  |  | 
CC(=O)N[C@H]1CSSC[C@@H](C(=O)N2CCC[C@H]2C(=O)N2CCC[C@H]2C(=O)N[C@@H](CCCCN)C(=O)N[C@@H](CC(=O)O)C(N)=O)NC(=O)CNC(=O)[C@H](Cc2c[nH]c3ccccc23)NC(=O)[C@H](CCCNC(=N)N)NC(=O)[C@@H](Cc2ccc3ccccc3c2)NC(=O)[C@H](Cc2c[nH]cn2)NC(=O)[C@H](CCC(=O)O)NC1=O (Ac-CEH[d2Nal]RWGCPPKD-NH2; disulfide 1-8) |  |  |  |  |  |  |  |  | 54 | 694 | 3.1
CC(=O)N[C@@H]1CSSC[C@@H](C(=O)N2CCC[C@H]2C(=O)N2CCC[C@H]2C(=O)N[C@@H](CCCCN)C(=O)N[C@@H](CC(=O)O)C(N)=O)NC(=O)[C@H](Cc2c[nH]c3ccccc23)NC(=O)[C@H](CCCNC(=N)N)NC(=O)[C@@H](Cc2ccccc2)NC(=O)[C@H](Cc2c[nH]cn2)NC(=O)[C@H](CCC(=O)O)NC1=O | > 10000 | > 10000 | 73 | 620 | 37000 |  | > 10000 |  |  |  | 
CC(=O)N[C@@H]1C(=O)N[C@@H](CCC(=O)O)C(=O)N[C@@H](Cc2c[nH]cn2)C(=O)N[C@H](Cc2ccc3ccccc3c2)C(=O)N[C@@H](CCCN=C(N)N)C(=O)N[C@@H](Cc2c[nH]c3ccccc23)C(=O)N[C@H](C(=O)N2CCC[C@H]2C(=O)N2CCC[C@H]2C(=O)N[C@@H](CCCCN)C(=O)N[C@@H](CC(=O)O)C(N)=O)CSSC1(C)C | > 10000 | > 10000 | 94 | 3 | 750 |  | > 10000 |  |  |  | 

Continued, values first:

EC50 (Melanocortin receptor 5 [1]) [nM] | EC50 (Melanocortin receptor 3 [2]) [nM] | IC50 (Melanocortin receptor 5 [3]) [nM] | IC50 (Melanocortin receptor 3 [4]) [nM] | IC50 (Melanocortin receptor 4 [5]) [nM] | EC50 (Melanocortin receptor 4 [6]) [nM] | EC50 (Melanocortin receptor 4 [7]) [nM] | EC50 (Melanocortin receptor 5 [8]) [nM] | Ki (Melanocortin receptor 3 [9]) [nM] | Ki (Melanocortin receptor 5 [10]) [nM] | Ki (Melanocortin receptor 4 [11]) [nM] | SMILES
> 10000 | > 10000 | 97000 | 31 | 17000 | > 10000 |  |  |  |  |  | CC(=O)N[C@H]1CSSC[C@@H](C(=O)N2CCC[C@H]2C(=O)N2CCC[C@H]2C(=O)N[C@@H](CCCCN)C(=O)N[C@@H](CC(=O)O)C(N)=O)NC(=O)[C@H](Cc2c[nH]c3ccccc23)NC(=O)[C@H](CCCNC(=N)N)NC(=O)[C@@H](Cc2ccc3ccccc3c2)NC(=O)[C@@H]2CCCN2C(=O)[C@H](CCC(=O)O)NC1=O
> 10000 | > 10000 | 10 | 5600 | > 10000 |  | > 10000 |  |  |  |  | CC(=O)N[C@H]1CSSC[C@H](C(=O)N2CCC[C@H]2C(=O)N2CCC[C@H]2C(=O)N[C@@H](CCCCN)C(=O)N[C@@H](CC(=O)O)C(N)=O)NC(=O)[C@H](Cc2c[nH]c3ccccc23)NC(=O)[C@H](CCCNC(=N)N)NC(=O)[C@@H](Cc2ccccc2)NC(=O)[C@H](Cc2c[nH]cn2)NC(=O)[C@H](CCC(=O)O)NC1=O
> 10000 | 2.8 | 27000 | 430 | 1100 |  | 6.3 |  |  |  |  | CC(=O)N[C@@H]1C(=O)N[C@@H](CCC(=O)O)C(=O)N[C@@H](Cc2c[nH]cn2)C(=O)N[C@H](Cc2ccccc2)C(=O)N[C@@H](CCCN=C(N)N)C(=O)N[C@@H](Cc2c[nH]c3ccccc23)C(=O)N[C@H](C(=O)N2CCC[C@H]2C(=O)N2CCC[C@H]2C(=O)N[C@@H](CCCCN)C(=O)N[C@@H](CC(=O)O)C(N)=O)CSSC1(C)C
 | 401 | 200 | > 1000 | 3300 |  | > 10000 | 380 |  |  |  | CC(=O)N[C@H]1CSSC[C@@H](C(=O)N2CCC[C@H]2C(=O)N2CCC[C@H]2C(=O)N[C@@H](CCCCN)C(=O)N[C@@H](CC(=O)O)C(N)=O)NC(=O)[C@H](Cc2c[nH]c3ccccc23)NC(=O)[C@H](CCCNC(=N)N)NC(=O)[C@@H](Cc2ccccc2)NC(=O)[C@@H]2CCCN2C(=O)[C@H](CCC(=O)O)NC1=O
